ChEMBL document CHEMBL1158380 (Eur J Med Chem, 2009)

Key:
MCF7 = experiment: Antiproliferative activity against human MCF7 cells after 48 hrs by sulforhodamine B assay; type: functional, cell-based; conditions: MCF7, 48 h
How it was run: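 MCF-7 cells from the NCI screening program, grown as monolayers in RPMI 1640 with 5% FBS at 37 °C in humidified 5% CO2. Cells were seeded 24 h before compound addition (DMSO, final 1% v/v) at varying concentrations.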

[1] = Inhibition of bovine brain tubulin by spectrophotometry; design: species or system Bos taurus
How it was run: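 Assembly of electrophoretically homogeneous bovine brain tubulin at 10 µM (1.0 mg/mL) in 0.8 M monosodium glutamate pH 6.6 with 4% DMSO. Tubulin was preincubated with compound at varying concentrations for 15 min at 30 °C without GTP, chilled, then 0.4 mM GTP was added. After a jump from 0 to 30 °C, turbidity at 350 nm was followed for 20 min.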

Bos taurus [2] = organism: Bos taurus; experiment: Displacement of [3H]colchicine from bovine brain tubulin at 5 uM by scintillation counting
How it was run: (§1)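 Electrophoretically homogeneous bovine brain tubulin (1.0 µM, 0.1 mg/mL) in a tubulin-stabilizing buffer with 5.0 µM [3H]colchicine and compound at 1.0, 5.0 or 50 µM, final DMSO 5% (v/v). Incubation was 10 min at 37 °C. Reactions were stopped with ice water and filtered through stacked DEAE-cellulose filters. Read-out is % inhibition of colchicine binding.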

Bos taurus [3] = organism: Bos taurus; experiment: Displacement of [3H]colchicine from bovine brain tubulin at 50 uM by scintillation counting; how it was run: as §1
Bos taurus [4] = organism: Bos taurus; experiment: Displacement of [3H]colchicine from bovine brain tubulin at 1 uM by scintillation counting
MDA-MB-435 = experiment: Cytotoxicity against human MDA-MB-435 cells after 72 hrs by MTT assay; type: functional, cell-based; conditions: MDA-MB-435, 72 h
How it was run: (§2)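 Four human tumour lines (MDA/MB-435, HCT-8, SF-295, HL-60) were exposed to compound at 0.0009–5 µg/mL for 72 h. Growth was quantified by living-cell reduction of MTT to blue formazan.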

HL-60 = experiment: Cytotoxicity against human HL60 cells after 72 hrs by MTT assay; type: functional, cell-based; conditions: HL-60, 72 h; how it was run: as §2
HCT-8 = experiment: Cytotoxicity against human HCT8 cells after 72 hrs by MTT assay; type: functional, cell-based; conditions: HCT-8, 72 h; how it was run: as §2
SF-295 = experiment: Cytotoxicity against human SF295 cells after 72 hrs by MTT assay; type: functional, cell-based; conditions: SF-295, 72 h; how it was run: as §2

Structure (SMILES)	IC50 (MCF7)	IC50 [1]	Activity (Bos taurus [2])	Activity (Bos taurus [3])	Activity (Bos taurus [4])	IC50 (MDA-MB-435)	IC50 (HL-60)	IC50 (HCT-8)	IC50 (SF-295)
COc1ccc(/C=C/c2cc(OC)c(OC)c(OC)c2)cc1	4.8 nM	1100 nM	97%		74%				
COc1ccc([S+]([O-])c2cc(OC)c(OC)c(OC)c2)cc1 (centres undefined)	2200 nM	31000 nM	16%	41%		280 nM	340 nM	470 nM	1460 nM
COc1ccc(C(=O)c2cc(OC)c(OC)c(OC)c2)cc1O [PHENSTATIN]	34 nM	730 nM	78%		70%				
COc1ccc(/C=C/c2cc(OC)c(OC)c(OC)c2)cc1O [E-COMBRETASTATIN A-4]	1.4 nM				85%				
COc1ccc(S(=O)(=O)c2cc(OC)c(OC)c(OC)c2)cc1	2600 nM	> 40000 nM	18%	53%		2320 nM	4750 nM	12200 nM	8100 nM

Further lines, with some results ahead:

IC50 (MCF7)	IC50 [1]	Activity (Bos taurus [2])	Activity (Bos taurus [3])	Structure (SMILES)	Activity (Bos taurus [4])	IC50 (MDA-MB-435)	IC50 (HL-60)	IC50 (HCT-8)	IC50 (SF-295)
130 nM	4000 nM	36%	83%	COc1ccc(Cc2cc(OC)c(OC)c(OC)c2)cc1					
16 nM	1200 nM	89%		COc1ccc(Sc2cc(OC)c(OC)c(OC)c2)cc1	56%	3 nM	3 nM	40 nM	30 nM
160 nM	2200 nM	50%	95%	COc1ccc(C(=O)c2cc(OC)c(OC)c(OC)c2)cc1					
78 nM	2600 nM	50%	89%	COc1ccc(CCc2cc(OC)c(OC)c(OC)c2)cc1					
59 nM	2900 nM	44%	91%	COc1ccc(Cc2cc(OC)c(OC)c(OC)c2)cc1O					
13 nM	1600 nM	67%		COc1ccc(CCc2cc(OC)c(OC)c(OC)c2)cc1O	49%				
